CRFBP-R2 agonist = CRF-BP/CRF-R2 complex agonism; HEK293 CRF-R2/CRF-BP, calcium dye fluorescence (FLIPR); percent of saturating CRF peptide response; activation, % at 13.2 µM; 0.46% of 350,000 active;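 active means activation of at least 50%, plus an integration ratio under a set limit after plate pattern correction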
Cardio protect = protects H9c2 cardiomyocytes from peroxide injury. H2O2 injury protection, ATPLite, 2 h. protection from H2O2 cell death, % at 20 µM. 0.63% of 360,000 active;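 active means compounds giving at least 50% protection of heart cells from peroxide-induced death in the single-dose screen, raw or plate-pattern-corrected value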
beta cell repl = inducers of beta-cell replication in MIN6 cells; proliferation, % at 10 µM; 0.29% of 330,000 active; MIN6 cells proliferation, ATPlite luminescence, 48 h; cells starved in 0.2% serum; 100% = growth in 10% serum;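 active means compounds whose signal lies at least 3.5 SD above the mean of all wells on their plate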
hiPSC survival = hiPSC single-cell survival enhancement; ATPlite luminescence; 100% = ROCK inhibitor wells, 0% = DMSO; survival enhancement, % at 20 µM; 0.044% of 360,000 active; AID 602274; in the data active means survival enhancement above about 18%;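 further: cells exposed to compounds for 16 hours before the ATP read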
CRFR2-BP antag = blocks CRF-induced signaling of the CRF-BP/CRF-R2 complex | HEK293 CRF-R2/CRF-BP, CRF-induced calcium fluorescence | inhibition, % at 11.8 µM | 0.59% of 350,000 active | AID 588475;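 active means inhibition of the ligand-induced calcium signal above about 50% at the single tested concentration, limit read from the data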
UCH37 inh = inhibitors of human deubiquitinating enzyme UCH37 | Q9Y5K5 | purified proteasome/UCH37, Ub-AMC cleavage fluorescence | inhibition, % (concentration not given with the values) | 0.33% of 330,000 active;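 active means mean inhibition over replicate wells above about 20%, limit read from the data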
Target sequence (Q9Y5K5 whole entry, looked up): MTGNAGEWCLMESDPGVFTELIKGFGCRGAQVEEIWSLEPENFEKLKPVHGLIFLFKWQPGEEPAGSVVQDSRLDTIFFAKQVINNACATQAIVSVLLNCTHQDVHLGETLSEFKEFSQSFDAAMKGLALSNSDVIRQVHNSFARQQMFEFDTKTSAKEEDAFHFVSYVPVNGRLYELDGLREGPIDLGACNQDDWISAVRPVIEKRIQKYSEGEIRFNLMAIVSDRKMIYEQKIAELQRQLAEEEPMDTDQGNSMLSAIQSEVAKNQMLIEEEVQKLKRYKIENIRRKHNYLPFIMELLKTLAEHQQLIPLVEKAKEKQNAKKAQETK
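Material: Human UCH37 enzyme supplied as purified proteasome complex | Schedule: 30 min compound-proteasome preincubation then 25 min substrate reaction, room temperature | Detection: AMC fluorescence from Ub-AMC cleavage, excitation 355 nm, emission 460 nm | Benchmarks: Wells without proteasome as full block, compound-free enzyme plus substrate as uninhibited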
Numbers stand for hits. Sampled rows, rich in hits. Any-hit rate of the full collection: about 2.1%.

For O=c1[nH]c(CN2CCNCC2)nc2ccccc12 the results were CRFBP-R2 agonist inactive, Cardio protect inactive, beta cell repl inactive, hiPSC survival inactive, CRFR2-BP antag inactive and UCH37 inh inactive.
COc1cccc(C(=O)C2CCCN(C3CCOCC3)C2)c1 (stereo not drawn) was read as CRFBP-R2 agonist inactive, Cardio protect inactive, beta cell repl inactive, hiPSC survival inactive, CRFR2-BP antag inactive and UCH37 inh inactive.
`C=C1[C@@H](C)[C@H]2[C@H](Cc3ccccc3)NC(=O)[C@]23OC(=O)/C=C/[C@H](O)CCC[C@@H](C)C/C=C/[C@H]3[C@@H]1O` gave CRFBP-R2 agonist inactive, Cardio protect 79, beta cell repl inactive, hiPSC survival 40 and CRFR2-BP antag inactive.
Screening CN1CCN(Cc2nc3ccccc3c(=O)[nH]2)CC1 returned CRFBP-R2 agonist inactive, Cardio protect 55, beta cell repl inactive, hiPSC survival inactive, CRFR2-BP antag inactive and UCH37 inh inactive.
COC(=O)C1=C(c2cc3ccccc3o2)C[C@@H]2CC[C@H]1N2C(=O)N1CCOCC1 was read as CRFBP-R2 agonist inactive, Cardio protect inactive, beta cell repl inactive, hiPSC survival inactive, CRFR2-BP antag inactive and UCH37 inh 27.
For Cc1cc(OC(=O)c2cccs2)c2c3c(c(=O)oc2c1)CCCC3 the results were CRFBP-R2 agonist inactive, Cardio protect inactive, beta cell repl inactive, hiPSC survival inactive, CRFR2-BP antag 52 and UCH37 inh inactive.
For COc1ccc(-c2nc3ccccc3c(=O)n2-c2ccc(OC)cc2)cc1 the results were CRFBP-R2 agonist inactive, Cardio protect inactive, beta cell repl inactive, hiPSC survival inactive, CRFR2-BP antag inactive and UCH37 inh inactive.
For CCCCOc1ccc(CC2C(=O)N(C)C(=O)N(C)C2=O)cc1 the results were CRFBP-R2 agonist inactive, Cardio protect inactive, beta cell repl inactive, hiPSC survival inactive, CRFR2-BP antag inactive and UCH37 inh 29.
`COc1nc(NC(C)C)nc(NC(C)C)n1` gave CRFBP-R2 agonist inactive, Cardio protect inactive, beta cell repl inactive, hiPSC survival inactive, CRFR2-BP antag inactive and UCH37 inh 30.
Screening CC(=O)N1N=C2C3CCN(CC3)C2C1c1cccc2ccccc12 (stereo not drawn) returned CRFBP-R2 agonist 81, Cardio protect inactive, beta cell repl inactive, hiPSC survival inactive, CRFR2-BP antag inactive and UCH37 inh inactive.
`C=C1C(C)C2C(Cc3ccccc3)NC(=O)C23C(OC(C)=O)C=CC(C)(O)CC(C)CC=CC3C1O` (stereo not drawn) gave CRFBP-R2 agonist inactive, Cardio protect inactive, hiPSC survival 60 and CRFR2-BP antag inactive.
CC12CC[C@H]3[C@@H](CCC4(O)C[C@H](O)CCC34C=NNC(=O)c3ccc(O)cc3)C1(O)CCC2C1=CC(=O)OC1 (stereo partly drawn) was read as UCH37 inh inactive.
Screening O=c1[nH]c(=S)n(Cc2ccco2)c(O)c1C=NCc1cccs1 returned CRFBP-R2 agonist inactive, Cardio protect inactive, beta cell repl inactive, hiPSC survival inactive, CRFR2-BP antag inactive and UCH37 inh inactive.
CNc1cc(Cl)c2nonc2c1[N+](=O)[O-] was read as CRFBP-R2 agonist inactive, Cardio protect inactive, hiPSC survival 48, CRFR2-BP antag 75 and UCH37 inh inactive.
`CCCN1CCc2cccc3c2[C@H]1Cc1ccc(O)c(O)c1-3` gave CRFBP-R2 agonist inactive, Cardio protect 51, beta cell repl inactive, hiPSC survival inactive, CRFR2-BP antag inactive and UCH37 inh inactive.
`O=P(Nc1ccccc1)(Oc1ccccc1)Oc1ccccc1` gave CRFBP-R2 agonist inactive, Cardio protect 54, beta cell repl inactive, hiPSC survival inactive, CRFR2-BP antag inactive and UCH37 inh inactive.
Screening CCN1CCN(c2nc3c(c(=O)[nH]2)CCCC3)CC1 returned CRFBP-R2 agonist inactive, Cardio protect 62, beta cell repl inactive, hiPSC survival inactive, CRFR2-BP antag inactive and UCH37 inh inactive.
Screening Cc1cccc(N2C(=O)NC(=O)/C(=C/c3ccc([N+](=O)[O-])o3)C2=O)c1 returned CRFBP-R2 agonist inactive, CRFR2-BP antag inactive and UCH37 inh 21.
Cc1cc(OC(=O)c2ccco2)c2c3c(c(=O)oc2c1)CCCC3 was read as CRFBP-R2 agonist inactive, Cardio protect inactive, beta cell repl inactive, hiPSC survival inactive, CRFR2-BP antag inactive and UCH37 inh inactive.
For C=CCn1c(O)c(C=Nc2c(C)n(C)n(-c3ccccc3)c2=O)c(=O)[nH]c1=O the results were CRFBP-R2 agonist inactive, Cardio protect inactive, beta cell repl inactive, hiPSC survival inactive, CRFR2-BP antag inactive and UCH37 inh 20.
`CCC12CN3CCN(CC(C3)C1=NO)C2` gave UCH37 inh inactive.
`Cc1ccc(N2C(=O)CC(=O)NC2=O)c(C)c1` gave CRFBP-R2 agonist inactive, Cardio protect inactive, beta cell repl inactive, hiPSC survival inactive, CRFR2-BP antag 57 and UCH37 inh inactive.
`O=c1[nH]c(O)c(/C=C2/C=CC(c3cc(Cl)ccc3Cl)=N2)c(=O)[nH]1` gave CRFBP-R2 agonist 103, Cardio protect inactive, beta cell repl inactive, hiPSC survival inactive, CRFR2-BP antag inactive and UCH37 inh inactive.
For Cn1cc(/C=C2\C(=O)NC(=O)N(c3ccccc3)C2=O)c2ccccc21 the results were CRFBP-R2 agonist 115, Cardio protect inactive, beta cell repl inactive, hiPSC survival inactive and CRFR2-BP antag inactive.
For CCCCn1c(O)c(C(C)=NCCc2c[nH]c3ccccc23)c(=O)[nH]c1=O the results were CRFBP-R2 agonist inactive, Cardio protect inactive, beta cell repl inactive, hiPSC survival inactive, CRFR2-BP antag inactive and UCH37 inh inactive.
`O=P(C(=NO)N1CCCCC1)(N1CCOCC1)N1CCOCC1` gave UCH37 inh inactive.
Screening Cc1cccc(NP(=O)(Oc2ccccc2)Oc2ccccc2)c1C returned CRFBP-R2 agonist inactive, Cardio protect inactive, beta cell repl inactive, hiPSC survival inactive, CRFR2-BP antag inactive and UCH37 inh inactive.
For O=C1NC(=S)N(c2ccc(F)cc2)C(=O)/C1=C\c1ccoc1 the results were CRFBP-R2 agonist inactive, Cardio protect inactive, hiPSC survival inactive, CRFR2-BP antag inactive and UCH37 inh inactive.
Screening CC1=CC(=O)OC2CC3OC4C[C@@H](C)C5OC6CC7O[C@]8(C)C/C=C\C9OC%10CC%11OC(CC(C)C%12OCCO%12)CC(O)[C@]%11(C)OC%10CC9OC8C[C@]7(C)O[C@]6(C)CCC5OC4C[C@]3(C)OC12 (stereo partly drawn) returned CRFBP-R2 agonist 75, Cardio protect inactive, beta cell repl inactive, hiPSC survival inactive, CRFR2-BP antag inactive and UCH37 inh inactive.
`COc1ccc(P2(=O)Nc3ccccc3N2)cc1` gave CRFBP-R2 agonist inactive, Cardio protect 53, beta cell repl inactive, hiPSC survival inactive and CRFR2-BP antag inactive.
C[C@]12CCC3C(CCC4=CC(=NOCC(=O)NC(CCC(N)=O)C(=O)O)CC[C@@]43C)C1CCC2O (stereo partly drawn) was read as UCH37 inh inactive.
COC(=O)C12CCc3c(ccc4cc(OC)ccc34)C1=CC(=O)C2 (stereo not drawn) was read as CRFBP-R2 agonist inactive, Cardio protect inactive, hiPSC survival inactive and CRFR2-BP antag 60.

Bioassay records from PubChem BioAssay.
